Shown are actives, neighbours in structure and some others; about 2.2% of the full set was active somewhere.
SMARCA2 act = SMARCA2 (BRM) function activators, primary screen, cell-based, luminescence, high throughput | MG213 cells, MMTV-luciferase reporter, dexamethasone, overnight | activation, % at 9.1 µM | actives 1% (n = 370,000); in the data active means activation above about 7.8%;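 further: 0% = vehicle wells and 100% = reference activator wells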
NR2F2 inh = NR2F2 transcriptional activity inhibitors, primary screen, cell-based, luciferase reporter, HEK293T, luminescence; COUP transcription factor 2 (Homo sapiens), P24468; HEK293T NGFI-A luciferase reporter; inhibition, % at 8.6 µM; actives 0.7% (n = 370,000);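 active means inhibition above a per-plate cutoff, mean inhibition of test wells between control levels plus 3 SD, cut at about 38% in these data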;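 further: cells cotransfected with COUP-TFII expression vector driving the NGFI-A reporter; 0% = median of COUP-TF2 test wells and 100% = reporter-only cells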
NR2E3 ag-1 = inhibitors of NR2E3-RetCOR corepressor binding, primary screen, NR2E3 agonist project, biochemical, TR-FRET, GST-NR2E3, biotin-RetCOR | 1536-well | actives 0.12% (n = 320,000) | Photoreceptor-specific nuclear receptor (Homo sapiens), Q9Y5X4 | inhibition of corepressor binding, % at 4.78 µM;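 active means percent inhibition above the cutoff of mean plus 3 SD of all tested compounds, set per screening campaign, cut at about 20% in these data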;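 further: 0% = DMSO wells and 100% = biotin wells as full block of FRET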
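Material: NR2E3–RetCOR corepressor complex / Amount: 1.35 nM GST-NR2E3 / Medium: Tris pH 7.5 / Compound: single nominal compound dose of 4.8 µM / Incubation: 5 h at 4 °C / Technique: TR-FRET, Eu(K)-anti-GST donor, streptavidin-D2 acceptor, ex 340, em 617/671 nm / Read-out basis: percent loss of FRET ratio relative to control wells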
GalR3 antag = GalR3 antagonists in HEK293 cells, primary screen, cell-based, fluorescence readout; Galanin receptor type 3 (Homo sapiens), O60755; HEK293 GalR3-CNG cAMP membrane potential fluorescence; galR3 body fused to GalR1 C-terminus; inhibition, % at 3 µM; actives 0.44% (n = 360,000); AID 651719, 2012;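 active means inhibition above the screen-wide average plus 3 SD, cut at about 13% in these data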;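 further: forskolin and galanin both at EC90 stimulate the cells; cAMP rise reported by CNG channel membrane potential dye signal; 0% = forskolin plus galanin with DMSO and 100% = forskolin alone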
Target sequence (O60755 1-299 limits assumed): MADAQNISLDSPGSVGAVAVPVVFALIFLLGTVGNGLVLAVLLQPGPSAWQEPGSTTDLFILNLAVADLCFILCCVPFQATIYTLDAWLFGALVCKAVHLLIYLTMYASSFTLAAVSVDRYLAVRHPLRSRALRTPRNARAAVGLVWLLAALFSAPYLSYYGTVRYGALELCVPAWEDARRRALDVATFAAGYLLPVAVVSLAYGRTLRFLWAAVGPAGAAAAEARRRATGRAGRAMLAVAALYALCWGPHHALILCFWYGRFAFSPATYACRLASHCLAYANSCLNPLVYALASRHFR
NR2E3 ag-2 = NR2E3 agonists in two-hybrid cells, primary screen, cell-based, luminescence, CHO-S, Gal4-NCOR/VP16-NR2E3 | inhibition of corepressor binding, % at 3.98 µM | AID 602229, 2012 | actives 0.35% (n = 360,000) | Photoreceptor-specific nuclear receptor (Homo sapiens), Q9Y5X4 | luciferase;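 active means inhibition above the mean of all tested compounds plus 3 SD, cut at about 70% in these data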;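 further: 0% = DMSO with NR2E3 transfected cells and 100% = cells lacking NR2E3 construct; higher means lower luciferase signal from less NR2E3 corepressor binding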
NR2E3 ag confirm = NR2E3 agonist confirmation in cells, cell-based, luminescence, CHO-S two-hybrid; inhibition, % at 3.98 µM; CHO-S mammalian two-hybrid NR2E3-NCOR, luciferase luminescence; actives 51% (n = 2,300); shares compounds with NR2E3 ag-2;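 active means average inhibition above a cutoff equal to the mean inhibition of all tested compounds plus one SD, cut at about 70% in these data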;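 further: 0% = DMSO in NR2E3 cells and 100% = DMSO in cells lacking NR2E3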
VP16 counter = GAL4-VP16 reporter modulators, confirmation, counter-screen for NR2E3 agonist project, cell-based, luminescence, CHO-S, high throughput | actives 29% (n = 2,300) | CHO-S GAL4-VP16 luciferase reporter | inhibition, % at 3.98 µM | shares compounds with NR2E3 ag-2;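 active means mean inhibition above a cutoff equal to the average over all tested compounds plus one standard deviation, cut at about 70% in these data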;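 further: luciferase from a UAS reporter driven by GAL4-VP16 transactivation; 0% = DMSO with VP16-transfected cells and 100% = DMSO with cells lacking VP16; higher means less reporter light so more repression of VP16 activity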
An asterisk follows results filed as active; / = no result given.

SMILES | SMARCA2 act | NR2F2 inh | NR2E3 ag-1 | GalR3 antag | NR2E3 ag-2 | NR2E3 ag confirm | VP16 counter
COC(=O)[C@H]1C[C@@]2(N3CCCCC3)c3ccccc3N[C@H]2N1S(=O)(=O)c1ccc(C)cc1 | -4.0 | -18.1 | / | / | / | / | /
CC1=CCC(C(=O)O)C(C(=O)Nc2ccc(-c3nc4ccc(C)cc4s3)cc2)C1 (centres undefined) | 6.6 | -62.7 | 2.5 | -3.1 | 50.5 | 55.1 | -37.5
Cc1ccc(NC(=O)Cc2nn(C)c(=O)c3ccccc23)cc1F | -1.9 | 32.9 | 3.6 | -2.7 | 54.4 | 90.2* | 75.0*
Cc1cc(/C=C2\SC(=S)N(Cc3ccco3)C2=O)c(C)n1-c1ccccc1 | 0.4 | 8.1 | 1.3 | -1.4 | -10.2 | / | /
COc1ccc(S[C@]2(C(=O)N3CCN(C(C)=O)CC3)CC(=O)N(C(=O)Nc3ccc(C)c(Cl)c3)[C@@H]2c2ccc(OC)cc2)cc1 | 0.1 | 3.6 | / | / | / | / | /
CCCNC(=O)CSCc1nc(-c2ccc(SC)cc2)oc1C | -2.3 | -4.7 | 1.1 | -4.8 | 82.2* | 77.9* | 78.8*
C/C(=N/NC(=O)c1ccc(C(C)(C)C)cc1)c1cccnc1 | -4.5 | 2.0 | -1.9 | -6.6 | -4.9 | / | /
Cc1cccc(/C=N/Nc2cc(N3CCOCC3)nc(N3CCOCC3)n2)c1 | -0.7 | -8.1 | 2.1 | -0.2 | 61.2 | 75.0* | 36.3
CN=C1NC(=O)/C(=C\c2cc(C)n(-c3ccccc3F)c2C)S1 | / | -18.4 | / | / | / | / | /
CCOC(=O)C1=C[C@@H](C(C)(C)C)N(S(=O)(=O)c2ccc([N+](=O)[O-])cc2)[C@H]1c1ccccc1 | -4.0 | 1.4 | / | -9.1 | 70.2* | 44.8 | 32.2
COc1cc2c(cc1OC)-c1cc(Nc3ccc(C(=O)O)cc3)nc(=O)n1CC2 | -0.9 | -14.7 | -0.7 | -7.6 | -15.5 | / | /
COc1ccc(OC)c(S(=O)(=O)Nc2ccc(Oc3ccccc3)cc2)c1 | -4.6 | 30.0 | 3.0 | -6.8 | 64.7 | 80.4* | 57.0
CC(=NNC(=S)Nc1ccccc1)c1ccccn1 | 2.5 | 15.7 | / | -5.1 | 84.9* | -28.8 | -14.9
COC(=O)[C@]12CCCCC=C1N(Cc1ccc(OC)cc1)C(=O)[C@@H]2CC(=O)NCc1cccc(C(F)(F)F)c1 | 0.6 | 6.6 | / | / | / | / | /
O=C(NCc1ccccc1CN1CCCC1)c1cccc(N2CCCC2=O)c1 | -2.2 | -0.9 | 6.1 | -4.9 | 77.6* | -7.3 | -9.4
COc1cccc(CNC(=O)[C@@H]2CCCN2C(=O)[C@H]2CCCCN2C(=O)c2cccc3ccccc23)c1 | / | / | / | / | 85.7* | 80.7* | 63.2
OCCN1CCN(c2nc(-c3ccccc3)c3cc(Br)ccc3n2)CC1 | -1.6 | -0.2 | 2.7 | -9.4 | -19.3 | / | /
O=C1c2cccc3c(O)ccc(c23)C(=O)N1Cc1ccccc1 | -0.3 | 18.3 | 1.1 | -2.9 | 63.7 | 81.7* | 60.1
CCn1c(C)cc(C(=O)COC(=O)c2ccccc2[N+](=O)[O-])c1C | / | / | / | / | 104.7* | 89.3* | 87.5*
COc1ccc(C)cc1NC(=O)c1cnc2scc(C)n2c1=O | -2.3 | 1.8 | / | 7.5 | -27.5 | / | /
C#CCNC(=O)C[C@H]1C[C@@]2(C(=O)OC)C(=C[C@H](COCc3ccccc3)O[C@@H]2C)N(Cc2ccc(Cl)cc2Cl)C1=O | 0.9 | 5.1 | / | / | / | / | /
N#CCC[C@H]1CC[C@]2(CCCN(S(=O)(=O)c3ccccc3)C2)O1 | -4.9 | -0.1 | / | / | / | / | /
